From ChEMBL document CHEMBL5653624 (Biochem Pharmacol, 2016) come the findings set out here.

The test system of assay [1] is RAW264.7. The experiment in a line: Antiinflammatory activity in mouse RAW264.7 cells assessed as down regulation of LPS/IFNgamma-induced IL-6 gene expression at 1 uM preincubated for 20 hrs followed by LPS/IFNgamma stimulation and measured after 4 hrs by RT-qPCR analysis. In kind it is functional, cell-based. As to conditions: time 24.0 hrs. The gist of the method:
(§1)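 RAW 264.7 macrophages in DMEM/10% FBS received 1 μM RGFP966 for 20 h, with LPS/IFNγ for the last 4 h. Washed with cold DPBS, total RNA isolated, integrity checked by 28S/18S. RT-qPCR by comparative Ct (2−ΔΔCt), fold change versus LPS/IFNγ control. Mean ± SD of 3–5 independent experiments.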
On the technique in general: Quantitative PCR measures a nucleic acid by following its amplification.

Assay [2] relates to RAW264.7. Briefly: Antiinflammatory activity in mouse RAW264.7 cells assessed as down regulation of LPS/IFNgamma-induced IL-12b gene expression at 1 uM preincubated for 20 hrs followed by LPS/IFNgamma stimulation and measured after 4 hrs by RT-qPCR analysis. In kind it is functional, cell-based. As to conditions: time 24.0 hrs. The gist of the method:
as §1

Assay [3] has as its system HBE. The experiment in a line: Antiinflammatory activity in HBE cells assessed as effect on LPS/IFNgamma-induced IL-10 gene expression at 2 uM […] by RT-qPCR analysis. In kind it is functional, cell-based. Conditions: Homo sapiens. The gist of the method:
(§2)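 HBE cells (passage 73–103) or immortalized hASM cells (2–3 donors, passage 27–35), serum-starved. Then 2 μM RGFP966 for 20 h, with LPS/IFNγ for the last 4 h. Total RNA isolated; RT-qPCR by 2−ΔΔCt, fold change versus LPS/IFNγ control. Mean ± SD of 3–5 independent experiments.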

In assay [4] the test system is HBE. Briefly: Antiinflammatory activity in HBE cells assessed as up regulation of LPS/IFNgamma-induced IL-6 gene expression at 2 uM […] by RT-qPCR analysis. In kind it is functional, cell-based. Conditions: Homo sapiens. Put shortly: as §2
Assay [5] has as its system HBE. Briefly: Antiinflammatory activity in HBE cells assessed as effect on LPS/IFNgamma-induced IL-12b gene expression at 2 uM […] by RT-qPCR analysis. In kind it is functional, cell-based. Conditions: Homo sapiens. The gist of the method: as §2
For a further assay, the system named is HASMC. The experiment in a line: Antiinflammatory activity in HASMC cells assessed as effect on LPS/IFNgamma-induced IL-1beta gene expression at 2 uM […] by RT-qPCR analysis. In kind it is functional, cell-based. Conditions: Homo sapiens. The gist of the method: as §2
The target of assay [6] is T1, Histone deacetylase 3 (Mus musculus) (UniProt O88895).
T1 sequence (whole entry): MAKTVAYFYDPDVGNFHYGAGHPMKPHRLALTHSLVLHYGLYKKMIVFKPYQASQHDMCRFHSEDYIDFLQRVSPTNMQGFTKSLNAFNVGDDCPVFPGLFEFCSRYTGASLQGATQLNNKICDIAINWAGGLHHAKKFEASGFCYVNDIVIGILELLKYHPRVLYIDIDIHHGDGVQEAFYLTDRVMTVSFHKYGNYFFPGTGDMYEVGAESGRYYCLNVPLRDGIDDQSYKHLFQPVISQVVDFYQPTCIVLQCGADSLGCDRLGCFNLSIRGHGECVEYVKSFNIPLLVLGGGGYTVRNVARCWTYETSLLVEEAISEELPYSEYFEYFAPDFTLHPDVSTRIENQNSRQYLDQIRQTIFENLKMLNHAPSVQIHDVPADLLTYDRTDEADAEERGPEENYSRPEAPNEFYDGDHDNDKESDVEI
The experiment in a line: Inhibition of HDAC3 in mouse RAW-Blue cells assessed as effect on NF-kappaB p65 transcriptional activity measured after 16 hrs by SEAP reporter gene assay. In kind it is cell-based. Put shortly: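 RAW-Blue cells (RAW 264.7-derived, stably expressing an NF-κB/AP-1-inducible secreted embryonic alkaline phosphatase) exposed to inhibitor for 20 h total, with 10 ng/ml LPS plus 10 ng/ml IFNγ added for the final 4 h. Supernatant mixed with QUANTI-Blue medium, 37 °C 1–2 h in the dark, absorbance 630 nm; reported as % of control.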
(In a reporter assay the amount or activity of a reporter protein is the signal.)

Assay [7] has as its system RAW264.7. Briefly: Antiinflammatory activity in LPS/IFNgamma-stimulated mouse RAW264.7 cells assessed as effect on HDAC2 mRNA expression preincubated for 20 hrs followed by LPS/IFNgamma stimulation and measured after 4 hrs by RT-qPCR analysis. Conditions: time 24.0 hrs. In kind it is functional, cell-based.
Assay [8] has as its system RAW264.7. The experiment in a line: Antiinflammatory activity in LPS/IFNgamma-stimulated mouse RAW264.7 cells assessed as effect on NF-kappaB p65 mRNA expression preincubated for 20 hrs followed by LPS/IFNgamma stimulation and measured after 4 hrs by RT-qPCR analysis. In kind it is functional, cell-based. As to conditions: time 24.0 hrs.
The subject of assay [9] is RAW264.7. The experiment in a line: Antiinflammatory activity in LPS/IFNgamma-stimulated mouse RAW264.7 cells assessed as effect on IkappaBalpha mRNA expression preincubated for 20 hrs followed by LPS/IFNgamma stimulation and measured after 4 hrs by RT-qPCR analysis. In kind it is functional, cell-based. Conditions: time 24.0 hrs.
Assay [10] deals with Lung. The experiment in a line: Antiinflammatory activity in C57bl/6 mouse precision-cut lung slices assessed as effect on LPS/IFNgamma-induced HDAC1 gene expression at 1 to 10 uM preincubated for 20 hrs followed by LPS/IFNgamma stimulation and measured after 4 hrs by RT-qPCR analysis. In kind it is functional, tissue-based. As to conditions: dose 1-10 µM, time 24.0 hrs.
Assay [11] concerns Lung. Briefly: Antiinflammatory activity in C57bl/6 mouse precision-cut lung slices assessed as effect on LPS/IFNgamma-induced HDAC3 gene expression at 1 to 10 uM preincubated for 20 hrs followed by LPS/IFNgamma stimulation and measured after 4 hrs by RT-qPCR analysis. As to conditions: dose 1-10 µM, time 24.0 hrs. In kind it is functional, tissue-based.
The test system of assay [12] is Lung. The experiment in a line: Antiinflammatory activity in C57bl/6 mouse precision-cut lung slices assessed as effect on LPS/IFNgamma-induced HDAC1 expression at 1 to 10 uM preincubated for 20 hrs followed by LPS/IFNgamma stimulation and measured after 4 hrs by Western blot analysis. As to conditions: dose 1-10 µM, time 24.0 hrs. In kind it is functional, tissue-based.

Assay [13] relates to Lung. Briefly: Antiinflammatory activity in C57bl/6 mouse precision-cut lung slices assessed as effect on LPS/IFNgamma-induced HDAC3 expression at 1 to 10 uM preincubated for 20 hrs followed by LPS/IFNgamma stimulation and measured after 4 hrs by Western blot analysis. In kind it is functional, tissue-based. As to conditions: dose 1-10 µM, time 24.0 hrs. In general terms: In western blotting, separated proteins are transferred to a membrane and probed.

The target of assay [14] is Histone deacetylase 1 (Mus musculus) (UniProt O09106). Briefly: Effect on HDAC1 nuclear localization in LPS/IFNgamma-stimulated mouse RAW264.7 cells preincubated for 20 hrs followed by LPS/IFNgamma stimulation and measured after 1 hr by Hoechst staining based confocal laser scanning microscopy. In kind it is cell-based. Put shortly: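 RAW 264.7 cells at 20,000 cells/cm2 received 1 μM RGFP966 for 20 h, then 1 h LPS/IFNγ. Fixed in 4% formaldehyde, permeabilized with 0.25% Triton X-100, blocked with 5% BSA. Primary antibodies 2 h at 4 °C, AlexaFluor secondaries 1 h, Hoechst nuclear stain. Confocal imaging at 630×; 4 independent experiments.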

Assay [15] addresses Histone deacetylase 2 (Mus musculus) (UniProt P70288). The experiment in a line: Effect on HDAC2 nuclear localization in LPS/IFNgamma-stimulated mouse RAW264.7 cells preincubated for 20 hrs followed by LPS/IFNgamma stimulation and measured after 1 hr by Western blot analysis. In kind it is cell-based. The gist of the method:
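RAW 264.7 cells treated for 20 h, then 1 h LPS/IFNγ, and fractionated into nuclear and cytosolic parts. Fractions immunoblotted, with PARP-1 and β-actin as internal controls. Densitometry with vehicle control set at 100%. Mean ± SD of 3–4 independent experiments.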

Assay [16] deals with T1, Histone deacetylase 3 (Mus musculus). The experiment in a line: Inhibition of HDAC3 in mouse RAW264.7 cells assessed as effect on LPS/IFNgamma-induced NF-kappaB p65 acetylation level preincubated for 20 hrs followed by LPS/IFNgamma stimulation and measured after 1 hr by Western blot analysis.

Molecules are shown by their SMILES. The source made the active and inactive calls. The calls are words filed in the database; no cut-off is given here.

Chain of Histone deacetylase 1 (Mus musculus) (O09106 whole entry): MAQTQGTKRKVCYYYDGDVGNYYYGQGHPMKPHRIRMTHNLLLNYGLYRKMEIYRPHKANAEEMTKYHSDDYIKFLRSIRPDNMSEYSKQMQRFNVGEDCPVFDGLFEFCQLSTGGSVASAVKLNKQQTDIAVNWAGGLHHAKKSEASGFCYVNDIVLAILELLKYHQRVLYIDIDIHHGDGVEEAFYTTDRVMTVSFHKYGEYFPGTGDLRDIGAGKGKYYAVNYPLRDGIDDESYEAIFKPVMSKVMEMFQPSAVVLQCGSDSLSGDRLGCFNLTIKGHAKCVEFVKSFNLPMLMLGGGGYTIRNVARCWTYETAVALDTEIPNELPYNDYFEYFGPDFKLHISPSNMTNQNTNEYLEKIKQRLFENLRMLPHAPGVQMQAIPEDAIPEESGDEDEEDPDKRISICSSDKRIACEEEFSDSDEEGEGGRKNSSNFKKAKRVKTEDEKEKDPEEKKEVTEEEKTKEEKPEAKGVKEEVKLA
Chain of Histone deacetylase 2 (Mus musculus) (P70288 whole entry): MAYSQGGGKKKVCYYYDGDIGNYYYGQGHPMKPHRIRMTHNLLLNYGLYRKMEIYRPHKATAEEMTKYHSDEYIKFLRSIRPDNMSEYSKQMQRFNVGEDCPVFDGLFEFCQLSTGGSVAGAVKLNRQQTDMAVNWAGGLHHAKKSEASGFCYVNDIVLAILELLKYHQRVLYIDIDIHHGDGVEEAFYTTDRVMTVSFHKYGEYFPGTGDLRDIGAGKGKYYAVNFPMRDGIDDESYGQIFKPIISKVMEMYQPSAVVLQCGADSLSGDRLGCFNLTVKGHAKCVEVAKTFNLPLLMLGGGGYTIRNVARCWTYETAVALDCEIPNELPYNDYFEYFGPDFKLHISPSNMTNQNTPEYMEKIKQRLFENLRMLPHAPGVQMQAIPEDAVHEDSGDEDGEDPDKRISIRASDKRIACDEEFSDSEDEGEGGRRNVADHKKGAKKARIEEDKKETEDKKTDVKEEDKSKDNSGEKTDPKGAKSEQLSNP

As to `Nc1cc(F)ccc1NC(=O)/C=C/c1cnn(C/C=C/c2ccccc2)c1`, the result with RAW264.7 [1], in the assay with RAW264.7 [2] and in the assay with HBE [4] was Active. In addition, the outcome with HBE [3], in the assay on HBE [5], in the assay on HASMC, with RAW264.7 [7], with RAW264.7 [8] and in the assay with RAW264.7 [9] was inactive. Moreover, the result (in the assay with Lung [10]; in the assay on Lung [11]; in the assay with Lung [12]; in the assay with Lung [13]; in assay [14]; in [15]) was inactive. For the same compound, the inhibition entry in assay [6] and in assay [16] was “inactive” each time.
